Residues, ends and D or L forms follow the SMILES beside them. *: point of attachment. Adamantane1carbonyl = O=C(C12CC3CC(CC(C3)C1)C2)*; OtBu = CC(C)(C)O*

The values that follow come from ChEMBL document CHEMBL4699573, “Design, Synthesis, and Pharmacological Evaluation of Analogues Derived from the PLEV Tetrapeptide as Protein-Protein Interaction Modulators of Voltage-Gated Sodium Channel 1.6” (J Med Chem, 2020).

The nature of assay [1]: Modulation of recombinant human FGF141b (1 to 252 residues)-recombinant human Nav1.6 C-terminal tail (1763 to 1976 residues) protein-protein interaction expressed in HEK293 cells measured at 2 mins interval for 20 mins by split-luciferase complementation assay. Format: cell-based. Put shortly:
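Double-stable HEK293 line expressing CLuc-FGF14 and CD4-Nav1.6-C-tail-NLuc, kept on G418 and puromycin. Cells seeded for 24 h, then given compound for 1 h in serum-free, phenol red-free DMEM/F12 with a final 0.5% DMSO: 50 μM for screening, 0.25–100 μM over eight concentrations for dose-response; n = 4. D-luciferin added and read every 2 min for 20 min at 37 °C. Peak luminescence expressed as percent of per-plate DMSO mean (n = 32). IC50 from four-parameter nonlinear fit. At least 3 experiments.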

For assay [2], the target named is T1, Sodium channel protein type 8 subunit alpha (Homo sapiens, UniProt Q9UQD0). The assay is described as follows: Binding affinity to human recombinant Nav1.6 C-terminal domain expressed in Escherichia coli BL21 assessed as assessed as induction of protein denaturation by measuring change in melting temperature at 10 uM by fluorescent dye based thermal shift assay. The conditions noted are these: filed as modulator, dose 50.0 µM.
Target sequence in this assay (Q9UQD0 whole entry, looked up, the tested form may be a part): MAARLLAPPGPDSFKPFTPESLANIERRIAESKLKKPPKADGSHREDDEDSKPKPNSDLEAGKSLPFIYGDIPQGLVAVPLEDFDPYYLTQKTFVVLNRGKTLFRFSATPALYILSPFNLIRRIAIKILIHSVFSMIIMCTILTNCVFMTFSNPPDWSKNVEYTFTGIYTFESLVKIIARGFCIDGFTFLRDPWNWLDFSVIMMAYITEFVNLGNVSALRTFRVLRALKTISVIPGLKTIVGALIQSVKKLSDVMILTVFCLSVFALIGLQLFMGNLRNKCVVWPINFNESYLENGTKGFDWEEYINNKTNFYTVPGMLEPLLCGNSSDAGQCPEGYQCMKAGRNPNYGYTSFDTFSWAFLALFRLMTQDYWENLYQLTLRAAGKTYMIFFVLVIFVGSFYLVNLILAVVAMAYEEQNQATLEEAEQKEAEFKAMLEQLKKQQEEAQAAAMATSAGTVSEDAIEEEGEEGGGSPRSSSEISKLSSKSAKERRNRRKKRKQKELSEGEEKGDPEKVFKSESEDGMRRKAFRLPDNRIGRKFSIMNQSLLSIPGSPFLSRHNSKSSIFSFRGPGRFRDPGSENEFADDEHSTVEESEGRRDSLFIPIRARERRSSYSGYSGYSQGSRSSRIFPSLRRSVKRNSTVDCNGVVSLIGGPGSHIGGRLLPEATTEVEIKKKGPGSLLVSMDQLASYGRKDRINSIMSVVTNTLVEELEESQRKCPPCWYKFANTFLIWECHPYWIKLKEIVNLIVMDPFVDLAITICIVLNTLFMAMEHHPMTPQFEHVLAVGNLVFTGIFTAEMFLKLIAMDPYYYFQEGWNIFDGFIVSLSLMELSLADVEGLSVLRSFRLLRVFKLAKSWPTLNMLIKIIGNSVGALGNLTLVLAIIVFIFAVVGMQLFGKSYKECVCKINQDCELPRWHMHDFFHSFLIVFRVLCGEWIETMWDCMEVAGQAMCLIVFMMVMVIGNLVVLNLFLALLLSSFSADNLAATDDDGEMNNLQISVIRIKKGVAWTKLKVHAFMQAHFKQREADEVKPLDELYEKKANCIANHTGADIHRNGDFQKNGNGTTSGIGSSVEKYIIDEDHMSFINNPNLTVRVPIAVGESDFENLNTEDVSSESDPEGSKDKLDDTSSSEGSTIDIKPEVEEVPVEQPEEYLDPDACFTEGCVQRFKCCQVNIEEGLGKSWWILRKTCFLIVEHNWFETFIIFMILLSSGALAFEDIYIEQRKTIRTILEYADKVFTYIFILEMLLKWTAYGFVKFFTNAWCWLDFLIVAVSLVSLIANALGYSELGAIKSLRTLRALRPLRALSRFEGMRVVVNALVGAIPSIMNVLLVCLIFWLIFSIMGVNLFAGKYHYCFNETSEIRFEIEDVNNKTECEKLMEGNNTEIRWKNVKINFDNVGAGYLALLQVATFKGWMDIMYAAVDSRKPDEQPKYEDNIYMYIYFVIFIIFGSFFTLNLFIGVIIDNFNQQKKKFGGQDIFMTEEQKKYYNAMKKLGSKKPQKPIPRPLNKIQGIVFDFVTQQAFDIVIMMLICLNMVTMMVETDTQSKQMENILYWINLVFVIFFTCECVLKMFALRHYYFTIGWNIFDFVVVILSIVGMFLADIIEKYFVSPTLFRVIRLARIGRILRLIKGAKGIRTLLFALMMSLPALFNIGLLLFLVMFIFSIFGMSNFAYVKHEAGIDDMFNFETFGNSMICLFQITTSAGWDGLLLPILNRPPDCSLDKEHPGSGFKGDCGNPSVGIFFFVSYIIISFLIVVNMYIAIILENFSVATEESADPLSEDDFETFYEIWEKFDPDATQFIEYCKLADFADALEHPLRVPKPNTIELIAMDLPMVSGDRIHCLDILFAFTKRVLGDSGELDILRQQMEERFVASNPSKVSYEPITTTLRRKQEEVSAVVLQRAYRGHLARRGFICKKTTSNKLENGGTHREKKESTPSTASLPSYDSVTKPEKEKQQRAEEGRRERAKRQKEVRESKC

The target of assay [3] is T2, Fibroblast growth factor 14 (Homo sapiens, UniProt Q92915).
T2 sequence (Q92915 whole entry): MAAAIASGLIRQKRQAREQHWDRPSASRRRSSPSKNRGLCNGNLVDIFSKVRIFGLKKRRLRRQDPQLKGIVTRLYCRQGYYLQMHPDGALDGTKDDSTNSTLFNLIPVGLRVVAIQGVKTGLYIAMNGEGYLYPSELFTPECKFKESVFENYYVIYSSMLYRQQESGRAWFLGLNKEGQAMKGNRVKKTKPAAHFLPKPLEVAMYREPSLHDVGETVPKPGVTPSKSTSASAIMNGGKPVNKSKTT
Put plainly: Binding affinity to human recombinant FGF14 expressed in Escherichia coli BL21 assessed as dissociation constant by SPR analysis. Put shortly:
(§1)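 Biacore T100 runs with FGF14 (17,896 RU) or Nav1.6 C-tail (6,800 RU) amine-coupled on CM5 at pH 5.5. Compounds at 0.195–200 μM in PBS, 0.005% Tween-20, 2% DMSO; 50 μL/min at 25 °C. 120 s association, 150 s dissociation, DMSO calibration, blank subtraction. Rates from a Langmuir 1:1 fit; KD averages the kinetic and steady-state values. At least duplicate experiments.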
On the technique in general: SPR reads the build-up and loss of mass on a sensor chip optically.

In assay [4] the target is T1, Sodium channel protein type 8 subunit alpha. Put plainly: Binding affinity to human recombinant Nav1.6 C-terminal domain expressed in Escherichia coli BL21 assessed as dissociation constant by SPR analysis. Put shortly: as §1
Target sequence in this assay (Q9UQD0 whole entry, the tested form may be a part): as the sequence (Q9UQD0 whole entry, looked up, the tested form may be a part) above
Assay [5] has as its target T3, Fibroblast growth factor 14 (Homo sapiens) (UniProt Q92915).
T3 sequence (whole entry): T2 sequence (Q92915 whole entry)
The assay is described as follows: Binding affinity to human recombinant FGF14 expressed in Escherichia coli BL21 assessed as association rate constant by SPR analysis. The conditions noted are these: filed as modulator. The procedure, abridged:
as §1

Assay [6] concerns the target T3, Fibroblast growth factor 14 (Homo sapiens). Put plainly: Binding affinity to human recombinant FGF14 expressed in Escherichia coli BL21 assessed as dissociation rate constant by SPR analysis. The conditions noted are these: filed as modulator. Put shortly:
as §1

The target of assay [7] is T1, Sodium channel protein type 8 subunit alpha. The assay is described as follows: Binding affinity to human recombinant Nav1.6 C-terminal domain expressed in Escherichia coli BL21 assessed as association rate constant by SPR analysis. The conditions noted are these: filed as modulator. The procedure, abridged: as §1
Target sequence in this assay (Q9UQD0 whole entry, looked up, the tested form may be a part): as the sequence (Q9UQD0 whole entry, looked up, the tested form may be a part) above
For assay [8] the target is unchanged. The assay is described as follows: Binding affinity to human recombinant Nav1.6 C-terminal domain expressed in Escherichia coli BL21 assessed as dissociation rate constant by SPR analysis. The conditions noted are these: filed as modulator. Put shortly:
as §1
Target sequence in this assay (Q9UQD0 whole entry, looked up, the tested form may be a part): as the sequence (Q9UQD0 whole entry, looked up, the tested form may be a part) above

Assay [9] has the same target. The assay is described as follows: Modulation of recombinant human Nav1.6 C-terminal tail (1763 to 1976 residues) expressed in HEK293 cells assessed as peak current density at 10 uM incubated for 30 mins by whole cell patch clamp electrophysiology assay (reference value: -50.1 +/- 3.1 pA/pF). Format: cell-based. As to conditions: filed as modulator. Put shortly: (§2)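 Stable HEK-Nav1.6 cells without FGF14, incubated at least 30 min in extracellular solution (mM: 140 NaCl, 3 KCl, 1 MgCl2, 1 CaCl2, 10 HEPES, 10 glucose, pH 7.3) with compound (10 or 30 μM) or 0.1% DMSO. Whole-cell recording with Cs-methanesulfonate/EGTA/NaCl/HEPES pipette solution, 70–80% compensation. Steps −100 to +60 mV; tau measured at −10 mV. Student's t-test.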
(Patch clamp records ionic current or voltage across a cell membrane.)
Target sequence in this assay (Q9UQD0 whole entry, looked up, the tested form may be a part): as the sequence (Q9UQD0 whole entry, looked up, the tested form may be a part) above

The target is the same in assay [10]. The assay is described as follows: Modulation of recombinant human Nav1.6 C-terminal tail (1763 to 1976 residues) expressed in HEK293 cells assessed as change in time constant of fast inactivation at 10 uM incubated for 30 mins by whole cell patch clamp electrophysiology assay (reference value: 1.22 +/- 0.07 ms). Format: cell-based. The conditions noted are these: filed as modulator. Put shortly: as §2
Target sequence in this assay (Q9UQD0 whole entry, looked up, the tested form may be a part): as the sequence (Q9UQD0 whole entry, looked up, the tested form may be a part) above

For assay [11] the target is unchanged. Put plainly: Modulation of recombinant human Nav1.6 C-terminal tail (1763 to 1976 residues) expressed in HEK293 cells assessed as long-term inactivation at depolarization cycle 2 at 10 uM incubated for 30 mins by whole cell patch clamp electrophysiology assay (reference value: 0.84 +/- 0.03). Format: cell-based. As to conditions: filed as modulator.
Target sequence in this assay (Q9UQD0 whole entry, looked up, the tested form may be a part): as the sequence (Q9UQD0 whole entry, looked up, the tested form may be a part) above
For assay [12] the target is unchanged. The assay is described as follows: Modulation of recombinant human Nav1.6 C-terminal tail (1763 to 1976 residues) expressed in HEK293 cells assessed as long-term inactivation at depolarization cycle 4 at 10 uM incubated for 30 mins by whole cell patch clamp electrophysiology assay (reference value: 0.75 +/- 0.05). Format: cell-based. As to conditions: filed as modulator.

Assay [13] deals with T4, Fibroblast growth factor 14/SCN8A (Homo sapiens) (UniProt Q9UQD0+Q92915). Put plainly: Modulation of recombinant human Nav1.6 C-terminal tail (1763 to 1976 residues)-FGF14 (64 to 252 residues) protein-protein interaction expressed in HEK293 cells assessed as change in time constant of inactivation at 10 uM incubated for 30 mins by cell patch clamp electrophysiology assay (reference value: 1.58 +/- 0.18 ms). It counts as cell-based. The conditions noted are these: filed as modulator. The procedure, abridged:
(§3)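 HEK-Nav1.6 cells transiently transfected with FGF14 using Lipofectamine 2000, then exposed at least 30 min to 10 μM compound or 0.1% DMSO in the pH 7.3 HEPES extracellular solution. Whole-cell patch clamp with Cs-methanesulfonate internal solution, 70–80% capacitance and series-resistance compensation. Test steps from −100 to +60 mV. Student's t-test used.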

For assay [14], the target named is T4, Fibroblast growth factor 14/SCN8A (Homo sapiens). The assay is described as follows: Modulation of recombinant human Nav1.6 C-terminal tail (1763 to 1976 residues)-FGF14 (64 to 252 residues) protein-protein interaction expressed in HEK293 cells assessed as half activation voltage at 10 uM incubated for 30 mins by cell patch clamp electrophysiology assay (reference value: -21.4 +/- 1 mv). It counts as cell-based. The procedure, abridged: as §3

Assay [15] has the same target. Put plainly: Modulation of recombinant human Nav1.6 C-terminal tail (1763 to 1976 residues)-FGF14 (64 to 252 residues) protein-protein interaction expressed in HEK293 cells assessed as long-term inactivation at depolarization cycle 3 at 10 uM incubated for 30 mins by cell patch clamp electrophysiology assay (reference value: 0.99 +/- 0.04). It counts as cell-based. The conditions noted are these: filed as modulator. The procedure, abridged: as §3

Assay [16] shares this target. The assay is described as follows: Modulation of recombinant human Nav1.6 C-terminal tail (1763 to 1976 residues) -FGF14 (64 to 252 residues) protein-protein interaction expressed in HEK293 cells assessed as long-term inactivation at depolarization cycle 4 at 10 uM incubated for 30 mins by cell patch clamp electrophysiology assay (reference value: 0.98 +/- 0.06). It counts as cell-based. The conditions noted are these: filed as modulator.

For assay [17], the target named is T1, Sodium channel protein type 8 subunit alpha. The assay is described as follows: Modulation of recombinant human Nav1.6 C-terminal tail (1763 to 1976 residues) expressed in HEK293 cells assessed as peak current density at 30 uM incubated for 30 mins by whole cell patch clamp electrophysiology assay (reference value: -50.1 +/- 3.1 pA/pF). Format: cell-based. Put shortly:
as §2

T4 sequence (Q9UQD0 whole entry, looked up, one chain of several, the tested form may be a part): as the sequence (Q9UQD0 whole entry, looked up, the tested form may be a part) above

Regarding `COC(=O)[C@@H](NC(=O)[C@H](CCC(=O)OC(C)(C)C)NC(=O)[C@H](CC(C)C)NC(=O)[C@@H]1CCCN1C(=O)C12CC3CC(CC(C3)C1)C2)C(C)C` (Adamantane1carbonyl-PLE(OtBu)V-OMe), the IC50 – broadly, the concentration that inhibits the measured activity by half – in assay [1] is 20.4 µM. In assay [2], the ΔTm (usually the shift of the melting midpoint relative to a reference) was -4.64 °C. The Kd (as a rule, the free concentration of one partner at which half of the binding sites on the other are occupied at equilibrium, for simple one-to-one binding) is 4.05 µM in assay [3] and 16.4 µM in assay [4]. Besides, the K in assay [5] was 4.66 10^3/M/s; in assay [6], 9.33 10^-3/s; in assay [7], 6.23 10^4/M/s; in assay [8], 3.57 10^-3/s; in [10], 1.45 ms; in assay [13] it was 1 ms. Further, the Activity is -25.8 pA/pF in assay [9]; 0.87 in assay [11]; 0.7 in assay [12]; -21.6 mV in assay [14]; 0.81 in [15]; 0.75 in assay [16]. In assay [17], the Activity is -17.9 pA/pF.
